Source: ChEMBL document CHEMBL1138987, “Development of cyclic gamma-MSH analogues with selective hMC3R agonist and hMC3R/hMC5R antagonist activities” (J Med Chem, 2006)

Columns and labels:
Melanocortin receptor 3 [1] = target: T1, Melanocortin receptor 3 (Homo sapiens, UniProt P41968); assay: Activity against hMC3R transfected in HEK293 cells by intracellular cAMP accumulation; type: functional, cell-based
Summary of the method: (§1)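 HEK293 cells stably transfected with human receptor, grown to confluence in MEM with 10% FBS, seeded 48 h before assay. Cells preincubated 1 min at 37 °C in EBSS with IBMX (0.5 mM stock). Peptide added (10^-10 to 10^-5 M), 3 min at 37 °C. Stopped with ice-cold Tris/EDTA, boiled, cAMP measured by competitive binding kit. EC50 from nonlinear least-squares fit; mean of two experiments in triplicate.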

[2] = target: T2, Melanocyte-stimulating hormone receptor (Homo sapiens, UniProt Q01726); assay: Activity against hMC1R transfected in HEK293 cells by intracellular cAMP accumulation; type: functional, cell-based; summary of the method: as §1
Melanocortin receptor 4 [3] = target: T3, Melanocortin receptor 4 (Homo sapiens, UniProt P32245); assay: Activity against hMC4R transfected in HEK293 cells by intracellular cAMP accumulation; type: functional, cell-based; summary of the method: as §1
Melanocortin receptor 5 [4] = target: T4, Melanocortin receptor 5 (Homo sapiens, UniProt P33032); assay: Activity against hMC5R transfected in HEK293 cells by intracellular cAMP accumulation; type: functional, cell-based; summary of the method: as §1
Melanocortin receptor 5 [5] = target: T4, Melanocortin receptor 5; assay: Inhibitory activity against hMC5R transfected in HEK293 cells; type: cell-based
Summary of the method: (§2)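 Competition binding on whole HEK293 cells stably expressing the human receptor, seeded 48 h prior. Binding buffer was MEM, 25 mM HEPES pH 7.4, 0.2% BSA, 1,10-phenanthroline, leupeptin and bacitracin. Cells washed and lysed, then gamma counted. IC50 from nonlinear least-squares fit; mean of two experiments in triplicate.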

Melanocortin receptor 3 [6] = target: T1, Melanocortin receptor 3; assay: Inhibitory activity against hMC3R transfected in HEK293 cells; type: cell-based; summary of the method: as §2
[7] = target: T2, Melanocyte-stimulating hormone receptor; assay: Inhibitory activity against hMC1R transfected in HEK293 cells; type: cell-based; summary of the method: as §2
Target sequence in this assay (Q01726 whole entry): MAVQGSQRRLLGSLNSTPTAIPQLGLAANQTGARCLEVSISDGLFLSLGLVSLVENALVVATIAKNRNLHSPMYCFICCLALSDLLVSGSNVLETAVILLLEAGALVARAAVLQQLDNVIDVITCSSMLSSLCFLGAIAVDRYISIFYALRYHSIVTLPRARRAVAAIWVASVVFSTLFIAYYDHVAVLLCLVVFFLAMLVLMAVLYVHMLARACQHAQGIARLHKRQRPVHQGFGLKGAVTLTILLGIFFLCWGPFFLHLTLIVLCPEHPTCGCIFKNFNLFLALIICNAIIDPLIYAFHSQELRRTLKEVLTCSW

Melanocortin receptor 4 [8] = target: T3, Melanocortin receptor 4; assay: Inhibitory activity against hMC4R transfected in HEK293 cells; type: cell-based; summary of the method: as §2

T4 sequence (P33032 whole entry): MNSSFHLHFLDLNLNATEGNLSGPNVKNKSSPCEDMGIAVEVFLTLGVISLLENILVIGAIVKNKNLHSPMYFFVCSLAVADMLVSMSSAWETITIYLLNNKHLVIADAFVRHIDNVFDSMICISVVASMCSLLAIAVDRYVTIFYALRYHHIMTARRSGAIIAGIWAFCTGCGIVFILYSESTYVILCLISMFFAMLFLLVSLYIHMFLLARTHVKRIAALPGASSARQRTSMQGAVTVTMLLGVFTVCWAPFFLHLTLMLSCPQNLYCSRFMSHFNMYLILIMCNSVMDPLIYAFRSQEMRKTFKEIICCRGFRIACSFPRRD
T3 sequence (P32245 whole entry): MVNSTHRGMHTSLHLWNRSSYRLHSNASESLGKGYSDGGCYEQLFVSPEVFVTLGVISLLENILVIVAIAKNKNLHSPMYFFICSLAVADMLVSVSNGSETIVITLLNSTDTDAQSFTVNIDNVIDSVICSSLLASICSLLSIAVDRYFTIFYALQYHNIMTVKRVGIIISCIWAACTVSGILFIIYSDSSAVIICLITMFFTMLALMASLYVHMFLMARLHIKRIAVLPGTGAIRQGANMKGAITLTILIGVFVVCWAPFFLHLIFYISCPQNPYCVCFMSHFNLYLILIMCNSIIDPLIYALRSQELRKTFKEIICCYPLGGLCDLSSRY
T1 sequence (P41968 whole entry): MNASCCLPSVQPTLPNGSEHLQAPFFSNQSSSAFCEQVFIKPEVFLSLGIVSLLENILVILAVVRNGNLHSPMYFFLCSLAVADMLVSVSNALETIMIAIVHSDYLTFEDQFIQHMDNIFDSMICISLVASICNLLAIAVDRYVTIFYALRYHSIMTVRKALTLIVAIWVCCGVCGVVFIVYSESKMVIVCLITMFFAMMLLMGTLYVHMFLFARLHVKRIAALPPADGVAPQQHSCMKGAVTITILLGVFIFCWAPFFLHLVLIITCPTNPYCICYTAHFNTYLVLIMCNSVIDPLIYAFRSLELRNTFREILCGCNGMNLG

| Compound | %max (Melanocortin receptor 3 [1]) | %max [2] | %max (Melanocortin receptor 4 [3]) | %max (Melanocortin receptor 5 [4]) | IC50 (Melanocortin receptor 5 [5]) | IC50 (Melanocortin receptor 3 [6]) | EC50 (Melanocortin receptor 3 [1]) | EC50 [2] | IC50 [7] | IC50 (Melanocortin receptor 4 [8]) | EC50 (Melanocortin receptor 4 [3]) | EC50 (Melanocortin receptor 5 [4]) | Kb (Melanocortin receptor 3 [1]; read-out: pA2 (converted)) | Kb (Melanocortin receptor 5 [4]; read-out: pA2 (converted)) |
| --- | --- | --- | --- | --- | --- | --- | --- | --- | --- | --- | --- | --- | --- | --- |
| CCCC[C@@H]1NC(=O)CC[C@@H](C(N)=O)NC(=O)[C@H](Cc2c[nH]c3ccccc23)NC(=O)[C@H](CCCN=C(N)N)NC(=O)[C@@H](Cc2ccc3ccccc3c2)NC(=O)[C@H](Cc2c[nH]cn2)NC1=O | 0% | 0% | 0% | 0% |  |  |  |  |  |  |  |  |  |  |
| CCCC[C@@H]1NC(=O)CC[C@@H](C(N)=O)NC(=O)[C@H](Cc2c[nH]c3ccccc23)NC(=O)[C@H](CCCN=C(N)N)NC(=O)[C@@H](Cc2ccc3ccccc3c2)NC(=O)[C@@H](CC(=O)O)NC1=O | 0% | 0% | 0% | 0% |  |  |  |  |  |  |  |  |  |  |
| CCCC[C@@H]1NC(=O)CC[C@@H](C(N)=O)NC(=O)[C@H](Cc2c[nH]c3ccccc23)NC(=O)[C@H](CCCN=C(N)N)NC(=O)[C@@H](Cc2ccccc2)NC(=O)[C@@H](CCC(N)=O)NC1=O | 60% | 20% | 0% | 8% |  |  |  |  |  |  |  |  |  |  |
| CCCC[C@@H]1NC(=O)CC[C@@H](C(N)=O)NC(=O)[C@H](Cc2c[nH]c3ccccc23)NC(=O)[C@H](CCCN=C(N)N)NC(=O)[C@@H](Cc2ccccc2)NC(=O)[C@@H]2CCCN2C1=O |  |  |  |  | 0.4 µM | 2.7 µM | > 10 µM | > 10 µM | > 10 µM | 2.7 µM | 10 µM | 0.85 µM |  |  |
| CCCC[C@@H]1NC(=O)CC[C@@H](C(N)=O)NC(=O)[C@H](Cc2c[nH]c3ccccc23)NC(=O)[C@H](CCCN=C(N)N)NC(=O)[C@@H](Cc2ccc3ccccc3c2)NC(=O)[C@H](CCC(=O)O)NC1=O | 7% | 0% | 0% | 0% | 0.044 µM | 0.14 µM | 2.8 µM | > 10 µM | > 10 µM | 0.034 µM | > 10 µM | > 10 µM |  |  |
| CCCC[C@@H]1NC(=O)CC[C@@H](C(N)=O)NC(=O)[C@H](Cc2c[nH]c3ccccc23)NC(=O)[C@H](CCCN=C(N)N)NC(=O)[C@@H](Cc2ccc3ccccc3c2)NC(=O)[C@@H](CCCN=C(N)N)NC1=O | 0% | 0% | 10% | 0% |  |  |  |  |  |  |  |  |  |  |
| CCCC[C@@H]1NC(=O)CC[C@@H](C(N)=O)NC(=O)[C@H](Cc2c[nH]c3ccccc23)NC(=O)[C@H](CCCN=C(N)N)NC(=O)[C@@H](Cc2ccccc2)NC(=O)[C@H](CCC(=O)O)NC1=O |  |  |  |  | 3.06 µM | 1.2 µM | 4.3 µM | > 10 µM | > 10 µM | > 10 µM | > 10 µM | > 10 µM |  |  |
| CCCC[C@@H]1NC(=O)CC[C@@H](C(N)=O)NC(=O)[C@H](Cc2c[nH]c3ccccc23)NC(=O)[C@H](CCCN=C(N)N)NC(=O)[C@@H](Cc2ccccc2)NC(=O)[C@H](CCC(N)=O)NC1=O |  |  |  |  | 0.5 µM | 0.27 µM | 1.7 µM | 1 µM | 1 µM | > 10 µM | > 10 µM | 0.3 µM |  |  |
| CCCC[C@@H]1NC(=O)CC[C@@H](C(N)=O)NC(=O)[C@H](Cc2c[nH]c3ccccc23)NC(=O)[C@H](CCCN=C(N)N)NC(=O)[C@@H](Cc2ccc3ccccc3c2)NC(=O)[C@H](C(C)C)NC1=O | 0% | 0% | 13% | 0% | 0.0022 µM | 0.0017 µM | > 10 µM | > 10 µM | 4 µM | 0.18 µM | 0.016 µM | > 10 µM | 0.00398 µM | 0.002 µM |
| CCCC[C@@H]1NC(=O)CC[C@@H](C(N)=O)NC(=O)[C@H](Cc2c[nH]c3ccccc23)NC(=O)[C@H](CCCN=C(N)N)NC(=O)[C@@H](Cc2ccccc2)NC(=O)[C@H](CC(=O)O)NC1=O | 0% | 0% | 0% | 0% | > 10 µM | > 10 µM | > 10 µM | > 10 µM | > 10 µM | 0.15 µM | > 10 µM | > 10 µM |  |  |
| CCCC[C@@H]1NC(=O)CC[C@@H](C(N)=O)NC(=O)[C@H](Cc2c[nH]c3ccccc23)NC(=O)[C@H](CCCN=C(N)N)NC(=O)[C@@H](Cc2ccccc2)NC(=O)[C@H](CCCN=C(N)N)NC1=O |  |  |  |  | 0.068 µM | 0.14 µM | 0.0012 µM | > 10 µM | 1.4 µM | 0.27 µM | 0.174 µM | > 10 µM |  |  |
| CCCC[C@@H]1NC(=O)CC[C@@H](C(N)=O)NC(=O)[C@H](Cc2c[nH]c3ccccc23)NC(=O)[C@H](CCCN=C(N)N)NC(=O)[C@@H](Cc2ccccc2)NC(=O)[C@H](Cc2c[nH]cn2)NC1=O | 147% | 0% | 48% | 0% | 0.1 µM | 0.56 µM | 0.037 µM | > 10 µM | > 10 µM | 0.17 µM | 2 µM | > 10 µM |  |  |
| CCCC[C@@H]1NC(=O)CC[C@@H](C(N)=O)NC(=O)[C@H](Cc2c[nH]c3ccccc23)NC(=O)[C@H](CCCN=C(N)N)NC(=O)[C@@H](Cc2ccccc2)NC(=O)[C@@H](CCC(=O)O)NC1=O | 54% | 0% | 0% | 0% |  |  |  |  |  |  |  |  |  |  |
| CCCC[C@@H]1NC(=O)CC[C@@H](C(N)=O)NC(=O)[C@H](Cc2c[nH]c3ccccc23)NC(=O)[C@H](CCCN=C(N)N)NC(=O)[C@@H](Cc2ccccc2)NC(=O)[C@H]2CCCN2C1=O | 0% | 0% | 0% | 10% |  |  |  |  |  |  |  |  |  |  |
| CCCC[C@@H]1NC(=O)CC[C@@H](C(N)=O)NC(=O)[C@H](Cc2c[nH]c3ccccc23)NC(=O)[C@H](CCCN=C(N)N)NC(=O)[C@@H](Cc2ccccc2)NC(=O)[C@H](CCCC)NC1=O | 27% | 0% | 50% | 0% | 0.07 µM | 0.25 µM | 0.3 µM | > 10 µM | > 10 µM | 0.6 µM | > 1 µM | > 10 µM |  |  |
| CCCC[C@@H]1NC(=O)CC[C@@H](C(N)=O)NC(=O)[C@H](Cc2c[nH]c3ccccc23)NC(=O)[C@H](CCCN=C(N)N)NC(=O)[C@@H](Cc2ccccc2)NC(=O)[C@@H](CCCN=C(N)N)NC1=O | 112% | 0% | 63% | 0% |  |  |  |  |  |  |  |  |  |  |
| CCCC[C@@H]1NC(=O)CC[C@@H](C(N)=O)NC(=O)[C@H](Cc2c[nH]c3ccccc23)NC(=O)[C@H](CCCN=C(N)N)NC(=O)[C@@H](Cc2ccc3ccccc3c2)NC(=O)[C@@H]2CCCN2C1=O | 0% | 0% | 0% | 0% | 0.01 µM | 0.013 µM | > 10 µM | > 10 µM | > 10 µM | 1 µM | > 10 µM | > 10 µM |  |  |
| CCCC[C@@H]1NC(=O)CC[C@@H](C(N)=O)NC(=O)[C@H](Cc2c[nH]c3ccccc23)NC(=O)[C@H](CCCN=C(N)N)NC(=O)[C@@H](Cc2ccc3ccccc3c2)NC(=O)[C@H](CC(=O)O)NC1=O |  |  |  |  | 0.22 µM | 0.82 µM | > 10 µM | > 10 µM | > 10 µM | 0.17 µM | > 10 µM | > 10 µM |  |  |
| CCCC[C@@H]1NC(=O)CC[C@@H](C(N)=O)NC(=O)[C@H](Cc2c[nH]c3ccccc23)NC(=O)[C@H](CCCN=C(N)N)NC(=O)[C@@H](Cc2ccc3ccccc3c2)NC(=O)[C@H](Cc2cnc[nH]2)NC1=O |  |  |  |  | 0.0023 µM | 0.012 µM | > 10 µM | > 10 µM | > 10 µM | 0.1 µM | > 10 µM | > 10 µM |  |  |
| CCCC[C@@H]1NC(=O)CC[C@@H](C(N)=O)NC(=O)[C@H](Cc2c[nH]c3ccccc23)NC(=O)[C@H](CCCN=C(N)N)NC(=O)[C@@H](Cc2ccc3ccccc3c2)NC(=O)[C@H](CCCN=C(N)N)NC1=O |  |  |  |  | 0.0023 µM | 0.0026 µM | > 10 µM | > 10 µM | 1.5 µM | 0.077 µM | 0.53 µM | > 10 µM |  |  |
| CCCC[C@@H]1NC(=O)CC[C@@H](C(N)=O)NC(=O)[C@H](Cc2c[nH]c3ccccc23)NC(=O)[C@H](CCCN=C(N)N)NC(=O)[C@@H](Cc2ccc3ccccc3c2)NC(=O)[C@H](CCC(N)=O)NC1=O | 0% | 0% | 50% | 0% | 0.0014 µM | 0.0014 µM | > 10 µM | > 1 µM | 1 µM | 0.065 µM | 0.13 µM | > 10 µM |  |  |
| CCCC[C@@H]1NC(=O)CC[C@@H](C(N)=O)NC(=O)[C@H](Cc2c[nH]c3ccccc23)NC(=O)[C@H](CCCN=C(N)N)NC(=O)[C@@H](Cc2ccc3ccccc3c2)NC(=O)[C@H](CCCC)NC1=O | 0% | 0% | 31% | 10% | 0.0038 µM | 0.006 µM | > 10 µM | > 1 µM | 3 µM | 0.016 µM | 0.34 µM | 0.2 µM |  |  |
